# Assay results from ChEMBL document CHEMBL1151472, “In vitro interactions between tacrolimus and azoles against Candida albicans determined by different methods” (2008).
# Key:
# Assay type in all cases: functional
# Candida albicans [1] = experiment: Antimicrobial activity against azole-susceptible Candida albicans isolate CA5 after 48 hrs by broth microdilution method; conditions: isolate CA5, 48 h
# Summary of the method: (§1)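 CLSI M27-A2 broth microdilution was run in RPMI 1640 (pH 7.0, 2% dextrose, 0.165 M MOPS). Inoculum was 2.5 × 10^3 CFU/ml, incubated 35°C for 48 h without shaking. Plates were read visually (0–5 scale) and at OD 492 nm. MIC80 = lowest concentration giving an 80% absorbance decrease vs drug-free control. Triplicate.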
# Candida albicans [2] = experiment: Antimicrobial activity against azole-resistant Candida albicans isolate CA135 cotreated with calcineurin signaling inhibitor Tacrolimus after 48 hrs by microdilution checkerboard technique; conditions: isolate CA135, 48 h
# Summary of the method: (§2)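 Checkerboard microdilution in MOPS-buffered RPMI 1640 (pH 7.0, 2% dextrose) with 2.5 × 10^3 CFU/ml for 48 h at 35°C. Final FK506 was 0.002–0.125 μg/ml. Azole finals were FLC 0.125–128 μg/ml, and ITR and VRC 0.008–8 μg/ml. MIC80 is an 80% OD492 decrease vs drug-free control. Interaction was scored by FICI (synergy ≤0.5, antagonism >4) and by ΔE from triplicates.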
# Candida albicans [3] = experiment: Antimicrobial activity against azole-resistant Candida albicans isolate CA10 after 48 hrs by broth microdilution method; conditions: isolate CA10, 48 h
# Summary of the method: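 Broth microdilution per CLSI M27-A2 in RPMI 1640 (pH 7.0, 2% dextrose, 0.165 M MOPS), final inoculum 2.5 × 10^3 CFU/ml; 35°C without shaking for 48 h. Read visually (0–5 scale) and by OD 492 nm; MIC80 = lowest concentration giving 80% drop in absorbance versus drug-free control. Triplicate.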
# Candida albicans [4] = experiment: Antimicrobial activity against azole-susceptible Candida albicans isolate CA14 after 48 hrs by broth microdilution method; conditions: isolate CA14, 48 h; summary of the method: as §1
# Candida albicans [5] = experiment: Antimicrobial activity against azole-susceptible Candida albicans isolate CA14 co-treated with calcineurin signaling inhibitor tacrolimus after 48 hrs by microdilution checkerboard technique; conditions: isolate CA14, 48 h; summary of the method: as §2
# Candida albicans [6] = experiment: Antimicrobial activity against azole-resistant Candida albicans isolate CA10 assessed as growth at 1 ug/ml cotreated with 0.031 ug/ml calcineurin signaling inhibitor tacrolimus after 48 hrs by microdilution checkerboard technique relative to control; design: scale not given: the % may be the effect or the level left
# Summary of the method: (§3)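 Checkerboard microdilution in RPMI 1640 (pH 7.0, 2% dextrose, 0.165 M MOPS). Azole dilutions run along columns and FK506 along rows, at 4× final concentration. Final inoculum 2.5 × 10^3 CFU/ml from Sabouraud-subcultured cells. Incubated 35°C for 48 h; OD read at 492 nm. Background from microorganism-free plates subtracted. Growth % = well OD / drug-free well OD. Triplicate on different days, values averaged.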
# Candida albicans [7] = experiment: Antimicrobial activity against azole-resistant Candida albicans isolate CA10 assessed as growth at 16 ug/ml after 48 hrs by microdilution checkerboard technique relative to control
# Summary of the method: (§4)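 Checkerboard microdilution in MOPS-buffered RPMI 1640 (pH 7.0, 2% dextrose). Final ranges: azole 0.125–128 μg/ml (FLC) or 0.008–8 μg/ml (ITR, VRC), tacrolimus 0.002–0.125 μg/ml; solvent 1% in single-drug wells. Inoculum 2.5 × 10^3 CFU/ml, 35°C, 48 h. Growth % = background-subtracted OD492 of each well / drug-free well. Triplicate on different days.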
# Candida albicans [8] = experiment: Antimicrobial activity against azole-resistant Candida albicans isolate CA10 assessed as growth at 4 ug/ml cotreated with 0.125 ug/ml calcineurin signaling inhibitor Tacrolimus after 48 hrs by microdilution checkboard technique relative to control; design: scale not given: the % may be the effect or the level left
# Summary of the method: (§5)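 CA10 in RPMI 1640 with 2% dextrose and 0.165 M MOPS, pH 7.0. Checkerboard used twofold dilutions, with azole alone in row H and the drug-free growth control in well H1. Final inoculum was 2.5 × 10^3 CFU/ml, incubated 35°C for 48 h, with OD read at 492 nm. Growth % = background-subtracted well OD / drug-free well OD. Run in triplicate on different days.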
# Candida albicans [9] = experiment: Antimicrobial activity against azole-resistant Candida albicans isolate CA10 assessed as growth at 0.125 ug/ml co-treated with 0.004 ug/ml calcineurin signaling inhibitor tacrolimus after 48 hrs by microdilution checkboard technique relative to control; design: scale not given: the % may be the effect or the level left; summary of the method: as §4
# Candida albicans [10] = experiment: Antimicrobial activity against azole-resistant Candida albicans isolate CA10 assessed as growth at 8 ug/ml cotreated with 0.063 ug/ml calcineurin signaling inhibitor tacrolimus after 48 hrs by microdilution checkerboard technique relative to control; design: scale not given: the % may be the effect or the level left; summary of the method: as §5
# Candida albicans [11] = experiment: Antimicrobial activity against azole-resistant Candida albicans isolate CA10 assessed as growth at 128 ug/ml cotreated with 0.016 ug/ml calcineurin signaling inhibitor tacrolimus after 48 hrs by microdilution checkerboard technique relative to control; design: scale not given: the % may be the effect or the level left; summary of the method: as §4
# Candida albicans [12] = experiment: Antimicrobial activity against azole-resistant Candida albicans isolate CA10 assessed as growth at 1 ug/ml cotreated with 0.016 ug/ml calcineurin signaling inhibitor tacrolimus after 48 hrs by microdilution checkerboard technique relative to control; design: scale not given: the % may be the effect or the level left; summary of the method: as §4
# Candida albicans [13] = experiment: Antimicrobial activity against azole-resistant Candida albicans isolate CA10 assessed as growth at 0.25 ug/ml cotreated with 0.125 ug/ml calcineurin signaling inhibitor Tacrolimus after 48 hrs by microdilution checkboard technique relative to control; design: scale not given: the % may be the effect or the level left; summary of the method: as §3
# Candida albicans [14] = experiment: Antimicrobial activity against azole-resistant Candida albicans isolate CA10 assessed as growth at 4 ug/ml cotreated with 0.008 ug/ml calcineurin signaling inhibitor tacrolimus after 48 hrs by microdilution checkerboard technique relative to control; design: scale not given: the % may be the effect or the level left; summary of the method: as §5
# Candida albicans [15] = experiment: Antimicrobial activity against azole-resistant Candida albicans isolate CA10 assessed as growth at 1 ug/ml cotreated with 0.063 ug/ml calcineurin signaling inhibitor Tacrolimus after 48 hrs by microdilution checkboard technique relative to control; design: scale not given: the % may be the effect or the level left; summary of the method: as §4
# Candida albicans [16] = experiment: Antimicrobial activity against azole-resistant Candida albicans isolate CA10 assessed as growth at 8 ug/ml co-treated with 0.008 ug/ml calcineurin signaling inhibitor tacrolimus after 48 hrs by microdilution checkboard technique relative to control; design: scale not given: the % may be the effect or the level left; summary of the method: as §5
# Candida albicans [17] = experiment: Antimicrobial activity against azole-resistant Candida albicans isolate CA10 assessed as growth at 1 ug/ml cotreated with 0.008 ug/ml calcineurin signaling inhibitor Tacrolimus after 48 hrs by microdilution checkboard technique relative to control; design: scale not given: the % may be the effect or the level left; summary of the method: as §4
# Candida albicans [18] = experiment: Antimicrobial activity against azole-resistant Candida albicans isolate CA10 assessed as growth at 64 ug/ml after 48 hrs by microdilution checkerboard technique relative to control; summary of the method: as §5
# Candida albicans [19] = experiment: Antimicrobial activity against azole-resistant Candida albicans isolate CA10 assessed as growth at 32 ug/ml cotreated with 0.002 ug/ml calcineurin signaling inhibitor Tacrolimus after 48 hrs by microdilution checkboard technique relative to control; design: scale not given: the % may be the effect or the level left; summary of the method: as §5
# Candida albicans [20] = experiment: Antimicrobial activity against azole-resistant Candida albicans isolate CA10 assessed as growth at 0.25 ug/ml co-treated with 0.008 ug/ml calcineurin signaling inhibitor tacrolimus after 48 hrs by microdilution checkboard technique relative to control; design: scale not given: the % may be the effect or the level left; summary of the method: as §3
# Candida albicans [21] = experiment: Antimicrobial activity against azole-resistant Candida albicans isolate CA10 assessed as growth at 128 ug/ml co-treated with 0.063 ug/ml calcineurin signaling inhibitor tacrolimus after 48 hrs by microdilution checkboard technique relative to control; design: scale not given: the % may be the effect or the level left; summary of the method: as §4
# Candida albicans [22] = experiment: Antimicrobial activity against azole-resistant Candida albicans isolate CA135 after 48 hrs by broth microdilution method; conditions: isolate CA135, 48 h; summary of the method: as §1
smiles,measurement,setting,value
OC(Cn1cncn1)(Cn1cncn1)c1ccc(F)cc1F [FLUCONAZOLE],MIC,Candida albicans [1],0.25 µg/mL
same,MIC,Candida albicans [2],0.25 µg/mL
same,MIC,Candida albicans [3],256 µg/mL
same,MIC,Candida albicans [4],0.5 µg/mL
same,MIC,Candida albicans [5],0.25 µg/mL
same,Activity,Candida albicans [6],17%
same,Activity,Candida albicans [7],50%
same,Activity,Candida albicans [8],5%
same,Activity,Candida albicans [9],67%
same,Activity,Candida albicans [10],12%
same,Activity,Candida albicans [11],18%
same,Activity,Candida albicans [12],24%
same,Activity,Candida albicans [13],7%
same,Activity,Candida albicans [14],30%
same,Activity,Candida albicans [15],18%
same,Activity,Candida albicans [16],28%
same,Activity,Candida albicans [17],25%
same,Activity,Candida albicans [18],48%
same,Activity,Candida albicans [19],36%
same,Activity,Candida albicans [20],39%
same,Activity,Candida albicans [21],5%
same,MIC,Candida albicans [22],64 µg/mL
